This is an account of results in the EternaBench riboswitch data.

The subject of the data set is MS2 coat protein. Briefly: apparent Kd, MS2 coat protein; higher = weaker binding; RNA-MaP array; FMN 200 µM where present. Put shortly: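 Designs were transcribed by stalled E. coli RNA polymerase on Illumina sequencing-chip clusters. They were titrated with SNAP-549-labelled MS2 coat protein from 0.7 or 1.5 nM, doubling to 3 µM, in 100 mM Tris-HCl pH 7.5, 80 mM KCl, 4 mM MgCl2, BSA, DTT, yeast tRNA and Tween-20, without and then with constant ligand. The apparent Kd is the median of filtered per-cluster fits after normalisation of green signal to red-channel RNA signal and control-cluster median Fmax.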

Setting [1] is: designed as: OFF switch for flavin mononucleotide, no ligand.
Where [2] appears, read: ligand present: flavin mononucleotide, designed as: OFF switch for flavin mononucleotide.
[3] abbreviates: designed as: ON switch for flavin mononucleotide, no ligand.
The mark [4] stands for this setting: ligand present: flavin mononucleotide, designed as: ON switch for flavin mononucleotide.

For the sequence “GACUGUCUAGGAUAUGCGACGUUUUACAUGAGGAUCACCCAUGUUGUCUGCGUGUGUGUGGCAGAAGGAGACAAAC”, the “apparent Kd” value runs as follows: under setting [1], 13 nM; under setting [2], 19.9 nM.
As to “AAAAAGCGAGGAUAUGCGGGCGGGUGCGGCCAGCCGAUGUGACAUGAGGAUCACCCAUGUAGAAGGCGCAAAAA”, the “apparent Kd” value was determined as 12.3 nM under setting [1] and 15.1 nM under setting [2].
The corresponding values for “UGACACAUGAGGGUCUCCCAUGACAUGAGGAUCACCCAUGUGCAGGAUAUACGUGUGAUGGUAUAGUAGAAGGGCACUCUAUGU” are 46.4 nM and 65.8 nM.
“GCACGAGACUAAGGAUAUGGAGUGUCUACAUUAAACAUGAGGAUCACCCAUGUAGAGAGUACGAUUCAGAAGGUAGAGACGUGC”: the “apparent Kd” value under setting [3] was determined as 48.6 nM and the “apparent Kd” value under setting [4] amounted to 22.1 nM.
Consider “AAGACAUGAGGAUCACCCAUGUAAAGACCGGUCGAUCAAUGUGAGGAUAUACCAUAAUUGAUAGGGUAGAAGGCACUGGGUUGA”, for which the “apparent Kd” value under setting [3] came to 168 nM and the “apparent Kd” value under setting [4] came to 128 nM.
In the case of “GGAGCUCACAUGAACAUGAGGAUCACCCAUGUAAAUUCUCAUGAGGAUAUGGAUCCUAAUUGGAUCCAGAAGGCAUGGAGCUCC”, the “apparent Kd” value under setting [3] was 1350 nM and the “apparent Kd” value under setting [4] is 316 nM.
The corresponding values for “UUAAUUAUACAAGGAUAUCUAUUGUUAUUUCGACUUACAUGAGGAUCACCCAUGUUAAUAUAUUUAGAGAAGGUGUAUUUUCAG” are 86.8 nM and 36.5 nM.
On to “AUGUACCUAGGAUAUACAUGAGGAUCACCCAUGUCACAAAUAAAACACAGGUAUCCUGGUAGAAGGAGGAACAA”, for which the “apparent Kd” value worked out at 25 nM under setting [1] and 105 nM under setting [2].
On to “CCGGAAACGGGUAGCCAGACAUGAGGAUCACCCAUGUGAUCAGAGGAUAUGGAUCCUAAUUGGAUCCAGAAGGCUGUCAGCUAC”, for which the “apparent Kd” value reads like this: under setting [3], 554 nM; under setting [4], 74.8 nM.
With “UUUACAUGAGGAUCACCCAUGUUUAGAAAGAUUAAUUUAAGUGAGGAUAUACAUAAUAAUAAAUUGUAGAAGGCACUGGGUACA”, the “apparent Kd” value reads like this: under setting [3], 19.3 nM; under setting [4], 20.6 nM.
As for “UGAGCGCACGAGAAGGGCGGGUUCACGGGCUCCUGACGAGACAUGAGGAUCACCCAUGUAACCACGCAGGAUAUCGACCGGAUC”, the “apparent Kd” value under setting [1] came out at 20.9 nM and the “apparent Kd” value under setting [2] came to 141 nM.
Regarding “UUAUGUAUUGUAGGAUAUCACAAGUUAUGUAUUAUAAUUGUAAUUUUGUAAUGAGAAGGACAUAUACAUGAGGAUCACCCAUGU”, the “apparent Kd” value under setting [1] was found to be 18.9 nM and the “apparent Kd” value under setting [2] came out at 14.9 nM.
“GGUCGGAGCAGAGGAUAUUACAUGAGGAUCACCCAUGUAUGAACCAAUAGCUGGAAACAGCAAUGUAAGAAGGCUGCUCCGACA”: the “apparent Kd” value under setting [1] came to 13.5 nM and the “apparent Kd” value under setting [2] came out at 173 nM.
With “AAAGAAGCACUUGGAACCGGACAAUGAGAAGGCCACGCACAUGAGGAUCACCCAUGUAAAGCUAUGGAGGAUAUCAUGAUGGAU”, the “apparent Kd” value is 46.4 nM under setting [3] and 6.73 nM under setting [4].
With “GAGGACUGAAUAAUAAGUAGAAAUACAUGAGGAUCACCCAUGUAGGAUAUCGUCAGGAAUACUGACGAGAAGGACAUACAGUCC”, the “apparent Kd” value reads like this: under setting [1], 14.1 nM; under setting [2], 18.1 nM.
“AGUAUGAGAGGAUAUACGAAUAAACAUGGAAACAUGAUGGGACAUGAGGAUCACCCAUGUAGAAGGCUCGUACA”: the “apparent Kd” value runs as follows: under setting [1], 118 nM; under setting [2], 358 nM.
Take “AAUUACAGAUGAGGAUAUUGACAUGAGGAUCACCCAUGUAUUUGGGAAUGUUUACUGAAUUCUUACGAGAAGGUAUACGUACUU”: the “apparent Kd” value was 122 nM under setting [1] and 94.3 nM under setting [2].
As for “GUGCACACUCGAGGAUAUCGGAGAGGACUCCUUCGAGAAGGCGAUUCGUGCCGUGUUAUUCUGGACAUGAGGAUCACCCAUGUG”, the “apparent Kd” value turned out to be 126 nM under setting [3] and 38.2 nM under setting [4].
Consider “AAAAAACAUGAGGAUCACCCAUGUCCUCGGACGUGAGGAUAUGUACAGACUUCGGUCUGUACAGAAGGCAUGUCAA”, for which the “apparent Kd” value under setting [3] worked out at 408 nM and the “apparent Kd” value under setting [4] turned out to be 604 nM.
As to “GUCAGCUCGUGAGGAUAUACAACACUGCUUCGGCAGUGUAGUAAGAUCACAUGAGGAUCACCCAUGUAGAAGGCACGAGCUGAU”, the “apparent Kd” value runs as follows: under setting [1], 6.05 nM; under setting [2], 26.3 nM.
Take “GUCUUACAUGAGGAUCACCCAUGUGAGGAUAUAUGUGGUGUUGAGAAAUUGGUGUUGUAUAGAAGGCGCGUGAU”: the “apparent Kd” value runs as follows: under setting [1], 25.5 nM; under setting [2], 24.8 nM.
For the sequence “GCAGACGUAGUGAGGAUAUGCUCUACCUCGGUAGAGCAGAAGGCACAUGAGGAUCACCCAUGUGGUUCCUCUGC”, the “apparent Kd” value by setting is: under setting [1], 19.1 nM; under setting [2], 80.9 nM.
Consider “CCUUUUGUAUAAGGAUAUGUAACAAGGUGUAGGUUUGUAGGACUUGCGCUUACAGAAGGUAUACAUGAGGAUCACCCAUGUCGA”, for which the “apparent Kd” value came out at 29.9 nM under setting [1] and 157 nM under setting [2].
